The list is not random: actives were taken first. Their share in the collection is about 1.1%.
ABCB6 inh MLPCN: blocks the human ABCB6 transporter; K562-ABCB6 porphyrin accumulation, flow cytometry, 1 h; active compounds read low; fluorescence ratio to DMSO, % at 10 µM; 0.19% of 360,000 active; AID 602162;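 active = fluorescence ratio to DMSO below 75%, the collection mean minus 3 SD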;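 also: signal is porphyrin accumulated inside mitochondria; lower ratio means ABCB6 inhibition with less porphyrin fluorescence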
SENP1 FRET inh: SENP1 (human) catalytic domain inhibition. recombinant SENP1 catalytic domain, CyPet-SUMO1-YPet FRET cleavage. inhibition, % at 10 µM. 0.21% of 360,000 active;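 active = inhibition at least 30% at 10 µM, raw YFP signal under a set limit, fluorescence ratio 0.5 to 1.5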
Target sequence (Q9P0U3 419-644 limits assumed): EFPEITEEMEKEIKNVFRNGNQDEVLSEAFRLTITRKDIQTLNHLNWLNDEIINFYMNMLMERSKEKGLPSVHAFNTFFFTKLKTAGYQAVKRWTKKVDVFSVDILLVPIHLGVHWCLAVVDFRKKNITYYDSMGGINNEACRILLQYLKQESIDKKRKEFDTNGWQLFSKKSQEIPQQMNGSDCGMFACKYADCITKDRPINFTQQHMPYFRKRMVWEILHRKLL
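Test system: human SENP1 catalytic domain; medium: Tris pH 8 buffer plus EDTA, NaCl, BME, BSA, NP40, catalase; incubation: 50 min reaction at room temperature; technique: FRET, CFP and YFP emission; controls: no-enzyme low control and enzyme-plus-DMSO high control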
FAS TE block: inhibitors of human fatty acid synthase thioesterase domain | P49327 | recombinant FAS-TE, OMFH fluorogenic substrate, fluorescence endpoint | inhibition, % at 15 µM | 0.67% of 360,000 active | AID 602261;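 active = compounds whose normalised, plate-corrected inhibition of enzyme fluorescence in the single-dose primary screen is 50% or more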
iPSC survival up: increases survival of single human iPS cells | survival enhancement, % at 20 µM | 0.044% of 360,000 active | hiPSC single-cell survival, ATPlite luminescence; 100% = ROCK inhibitor wells, 0% = DMSO; in the data active = survival enhancement above about 18%;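 also: cells exposed to compounds for 16 hours before the ATP read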
ABCB6 inh CP1: inhibitors of human ABC transporter ABCB6. shares compounds with ABCB6 inh MLPCN. K562-ABCB6 porphyrin accumulation, flow cytometry, 1 h; active compounds read low. ratio response (% of DMSO), % at 10 µM. 700 tested, under 10 active;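 active = repeat-averaged ratio response below 75% of DMSO, the collection mean minus 3 SD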;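 also: median porphyrin fluorescence at 575 nm with 488 nm excitation from mitochondria; lower ratio means less porphyrin signal so ABCB6 inhibition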
K562 vector FC: effect in K562 cells lacking ABCB6, counter-screen | K562 empty-vector cells, flow cytometry fluorescence, 1 h | 25 tested, under 10 active | shares compounds with ABCB6 inh MLPCN | percent response (fluorescence), % at 100 µM;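 active = compounds whose half-maximal effective concentration is below 100 µM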
FAS-TE conf: FAS thioesterase (human) inhibition, confirmation | shares compounds with FAS TE block | recombinant FAS-TE, OMFH fluorogenic substrate, fluorescence | inhibition, % at 15 µM | 45% of 2,300 active | AID 624325;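 active = compounds inhibiting the enzyme by at least 50% at 15 µM in any one of the replicates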
Each line names hits and unclear results; the compound was inactive in the other large screens (follow-up assays come after a bar, where shown).

CN(Cc1ccccc1)C(=O)c1cn(C)c2ccc(S(=O)(=O)N3CCCC3)cc2c1=O	none
Cc1ccc(-n2c(C(C)n3nc(C)c([N+](=O)[O-])c3C)n[nH]c2=S)cc1 (stereo not drawn)	ABCB6 inh MLPCN 61 | ABCB6 inh CP1 inactive
CC1(C)CC(=O)C2=C(C1)N(c1cccc(Cl)c1)C(=O)NC2(C(F)(F)F)C(F)(F)F	none
C/C(=N/Nc1ccc(C(=O)O)cc1)c1ccc2c(c1)Nc1ccccc1S2	FAS TE block 51.5 | FAS-TE conf 62.1
Cc1ccc(C2=CC(c3cccs3)n3nnnc3N2)cc1 (stereo not drawn)	none
CCOc1c(OC(C)=O)ccc(/C=C/c2ccc3cccc(OC(C)=O)c3n2)c1[N+](=O)[O-]	none
COc1ccc(NC(=O)C2Cc3c(-c4ccc(NC(C)=O)cc4)ccnc3O2)cc1OC (stereo not drawn)	none
O=C(NCc1cccs1)c1nc2c(nnn2Cc2ccccc2Cl)c(=O)[nH]1	ABCB6 inh MLPCN 70 | ABCB6 inh CP1 inactive
Cn1c(=O)oc2cc(S(=O)(=O)Nc3ccc(C(=O)O)cc3)ccc21	none
O=C(CC1CCCCC1)NCCS(=O)(=O)N1CCN(c2ccccc2)CC1	none
Cc1cc(C)c(Cc2c(C)nc3c(C(=O)NCc4ccco4)cnn3c2C)c(C)c1	none | ABCB6 inh CP1 inactive
CC1(C(=O)NS(=O)(=O)c2ccccc2Cl)CCN1C(=O)C1(c2ccc(Cl)cc2)CC1 (stereo not drawn)	none | ABCB6 inh CP1 inactive
COC(=O)c1ccc(-n2c(C)cc(C(=O)CSc3cccc[n+]3[O-])c2C)cc1	none
CCOC(=O)c1c(NC(=O)c2ccc(N3C(=O)[C@@H]4[C@H](C3=O)[C@H]3C=C[C@@H]4C3)cc2)sc2c1CC(C)CC2 (stereo partly drawn)	ABCB6 inh MLPCN 68, FAS TE block 51 | ABCB6 inh CP1 inactive | FAS-TE conf inactive
CCOC1=C2[C@@H](CN(S(=O)(=O)c3ccc(C)cc3)[C@H]2c2ccccc2Cl)[C@H]2C(=O)N(C)C(=O)[C@H]2C1	none
CCn1c(SCC(=O)n2c(C)c(C)c3ccccc32)nnc1-c1ccco1	ABCB6 inh MLPCN 73 | ABCB6 inh CP1 inactive
CCOc1ccccc1NC(=O)c1nc(S(=O)(=O)Cc2cccc(C)c2)ncc1Cl	ABCB6 inh MLPCN 41, FAS TE block 58 | K562 vector FC inactive | FAS-TE conf 48
CSc1ccc(CN2C(=O)C(F)(F)Oc3c(C(C)=O)cccc32)cc1	ABCB6 inh MLPCN 74, FAS TE block 52 | ABCB6 inh CP1 inactive | FAS-TE conf 59
COc1cc(/C=C/C(=O)C2C(=O)C=C(C)OC2=O)cc(OC)c1O (stereo not drawn)	none
CCn1c(C)c(C(C)=O)c(N2CCN(C(c3ccccc3)c3ccccc3)CC2)nc1=S	FAS TE block 70 | FAS-TE conf 61
CC(=O)Nc1ccc(NC(=O)C2Cc3c(-c4cccc(NC(C)=O)c4)ccnc3O2)cc1 (stereo not drawn)	none
Cc1nn(C(=O)c2cccc([N+](=O)[O-])c2)c(C)c1Cl	none
Nc1ccc(Nc2ccccc2N)cc1	none
Cc1ccc(CS(=O)(=O)c2ncc(Cl)c(C(=O)Nc3ccc(OC(F)F)cc3)n2)cc1	ABCB6 inh MLPCN 62, FAS TE block 52 | K562 vector FC inactive | FAS-TE conf inactive
CC1Cc2cc(-c3csc(NC(=O)Cc4cccs4)n3)ccc2N1S(C)(=O)=O (stereo not drawn)	FAS TE block 51.1 | FAS-TE conf 53.2
CC(NC(=O)CC(c1ccccc1)c1cc(Cl)ccc1O)c1ccccc1 (stereo not drawn)	FAS TE block 50 | FAS-TE conf inactive
Cc1ccc(CC2CC(=O)N(CCc3ccc4c(c3)OCO4)C2=O)cc1 (stereo not drawn)	ABCB6 inh MLPCN 74 | ABCB6 inh CP1 inactive
CC1CCN(S(=O)(=O)c2ccc(C(=O)N3CCCC3C(=O)O)cc2)CC1 (stereo not drawn)	none
COc1ccc(-n2nc(C(=O)NCC(=O)NCC3CCCO3)c3ccccc3c2=O)cc1 (stereo not drawn)	none
O=C(OCC(=O)N1c2ccccc2Sc2ccccc21)c1ccc[n+]([O-])c1	none
CN(N=Cc1ccc([N+](=O)[O-])cc1)c1ccccn1	FAS TE block 50 | FAS-TE conf inactive
Cc1cccc(OCCSc2nc3ncnc(N)c3[nH]2)c1	ABCB6 inh MLPCN 71 | ABCB6 inh CP1 inactive
CC1(C(=O)NS(=O)(=O)c2cccs2)CCN1C(=O)C1(c2ccc(Cl)cc2)CCC1 (stereo not drawn)	none | ABCB6 inh CP1 inactive
O=C(COC(=O)c1c(F)cccc1F)NC(=O)NCc1ccccc1	none
CC(C)(C)c1ccc(Cn2nnc3c(=O)[nH]c(C4CCN(C(=O)Cc5cccs5)CC4)nc32)cc1	ABCB6 inh MLPCN 68 | ABCB6 inh CP1 inactive
Cc1cccc(N2C(=O)N3[C@H](c4ccc(F)cc4)[C@@H]4C(=O)N(C5CCCCC5)C(=O)[C@@H]4[C@]3(Cc3ccc(Cl)cc3)C2=O)c1	FAS TE block 93 | FAS-TE conf inactive
CC(=O)c1cccc(-c2ccnc3c2CC(C(=O)Nc2ccc4c(c2)OCO4)O3)c1 (stereo not drawn)	none | ABCB6 inh CP1 inactive
O=C(Cc1cccs1)N1CCC(c2nc3c(nnn3Cc3ccccc3)c(=O)[nH]2)CC1	none | ABCB6 inh CP1 inactive
CC1=C(C(=O)Nc2ccc(C(=O)NCCCN3CCCCC3C)cc2)SCCO1 (stereo not drawn)	none
N#Cc1cc(-c2ccccc2)nc(Oc2ccccc2)n1	FAS TE block 69 | FAS-TE conf 45
Cc1ccc(C(NC(=O)/C=C\c2ccc3c(c2)OCO3)C(=O)Nc2ccc3c(c2)OCO3)cc1 (stereo not drawn)	FAS TE block 55 | FAS-TE conf inactive
O=C(Nc1cccc(OC(F)(F)F)c1)C1Cc2c(-c3ccc4c(c3)OCO4)ccnc2O1 (stereo not drawn)	none | ABCB6 inh CP1 inactive
O=C(O)CC/C(=C\c1ccc(Cl)c([N+](=O)[O-])c1)c1nc2ccccc2s1	ABCB6 inh MLPCN 72 | ABCB6 inh CP1 inactive
Cc1ccc(-c2cc(C(F)(F)F)c(C#N)c(SCCC#N)n2)o1	ABCB6 inh MLPCN 71 | ABCB6 inh CP1 inactive
O=C(O)COc1ccccc1C=NNc1ccc([N+](=O)[O-])cc1S(=O)(=O)Nc1ccc(Cl)cc1	FAS TE block 50 | FAS-TE conf 62
CCCCCCCOC(=O)c1nc(Cl)c(Cl)c(N)c1Cl	FAS TE block 54 | FAS-TE conf inactive
O=C(COc1cccc(Oc2ccccc2)c1)Nc1ccc(SC(F)F)cc1	FAS TE block 81 | FAS-TE conf 55
CCc1ccc(CNC(=O)C2Cc3cc(S(=O)(=O)N4CCCC4)ccc3N2C(C)=O)cc1 (stereo not drawn)	ABCB6 inh MLPCN 5.0 | ABCB6 inh CP1 inactive
CN(C)c1ccc(/C=N/NC(=O)CN2CCCCC2)cc1Br	none
CS(=O)(=O)N1CCc2cc(-c3csc(NC(=O)Cc4ccccc4)n3)ccc21	FAS TE block 64.5 | FAS-TE conf 58.4
COc1ccc2cc(/C=N/O)c(Cl)nc2c1	none

Screening data as filed in PubChem BioAssay.
